NadD block = inhibitors of S. aureus NadD, primary screen, biochemical, colorimetric, uHTS. Nicotinate-nucleotide adenylyltransferase NadD (Staphylococcus aureus N315). inhibition, % at 20 µM. purified NadD enzyme, colorimetric absorbance read-out. AID 602399, 2012. 360,000 tested, 0.78% active; in the data active = inhibition above about 26%
TbMetRS inhib = T. brucei MetRS inhibitors, primary screen, biochemical, luminescence. purified T. brucei MetRS, ATP depletion, Kinase-Glo luminescence. inhibition, % at 11.9 µM. 360,000 tested, 0.4% active. AID 624268, 2012;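 active = inhibition above a per-plate cutoff of the control wells' mean inhibition plus 3 SD, cut at about 5.5% in these data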
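Test system: purified T. brucei MetRS enzyme. Also added: ATP, methionine and E. coli bulk tRNA substrates. Compound: 11.9 µM single point. Schedule: 15 min enzyme-compound preincubation, 2 h reaction, 10 min detection, 25 °C. Signal: luciferase luminescence of residual ATP, Kinase-Glo. Evaluation: percent inhibition versus plate control medians. Controls: DMSO wells, low control.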
DSG3 Ab inh = inhibitors of pemphigus antibody binding to DSG3, primary screen, biochemical, bead-based, flow cytometry, scFv-GFP; Desmoglein-3 (Homo sapiens), P32926; DSG3-coupled beads, scFv-anti-DSG3-GFP binding; hits give low values; binding (percent of control), % at 10 µM; 310,000 tested, 0.48% active;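 active = binding more than 3 SD below its plate's average and above zero; inconclusive = below that plate limit but binding exactly zero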;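 note: hits lower antibody fragment binding to DSG3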
Rce1 inhib = yeast Rce1p protease inhibitors, primary screen, biochemical, fluorescence, cell-free homogeneous; yeast membranes, quenched prenylated peptide cleavage fluorescence; calls only; AID 2563, 2010; 290,000 tested, 0.27% active;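 active = fall in fluorescence gain of 50% or more versus controls, with final raw signal at or below 3038400; inconclusive = same 50% fall but final raw signal above 3038400; inactive = fall in fluorescence gain under 50%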
Target sequence (Q03530 whole entry, looked up): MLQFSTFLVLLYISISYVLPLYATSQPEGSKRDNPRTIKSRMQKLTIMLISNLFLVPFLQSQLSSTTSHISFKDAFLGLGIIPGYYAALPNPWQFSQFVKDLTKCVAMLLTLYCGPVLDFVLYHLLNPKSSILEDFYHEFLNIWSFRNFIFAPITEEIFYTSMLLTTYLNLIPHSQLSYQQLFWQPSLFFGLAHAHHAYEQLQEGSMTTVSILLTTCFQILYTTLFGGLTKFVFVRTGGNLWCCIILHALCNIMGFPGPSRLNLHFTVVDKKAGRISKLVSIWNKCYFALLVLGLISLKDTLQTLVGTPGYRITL
HCV core dimer = inhibitors of HCV core protein dimerization, primary screen, biochemical, TR-FRET, high-throughput | TR-FRET GST/Flag-core106 dimerization, 1536-well | inhibition, % at 5 µM | 300,000 tested, 0.33% active | AID 1899, 2009;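 active = inhibition above the mean of all tested compounds plus 3 SD, set per screening campaign, cut at about 45% in these data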
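test system = GST/Flag-tagged HCV core106 proteins | probe or stimulus = Eu donor and XL665 acceptor anti-tag antibodies | times = compound-protein-antibody incubation 4 h at 22.5 °C | signal = TR-FRET, excitation 340 nm, emission 617 and 671 nm | measure = percent inhibition of core106 dimerization signal | controls = wells lacking GST-core106 and wells with excess unlabelled core106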
Large screens that a line does not name were inactive. An excerpt weighted towards active compounds, which were near 1.9% of everything screened.

CCn1c(SCC(=O)Nc2ccc(C(C)=O)cc2)nc2nc3c(cc2c1=O)COC(C)(C)C3	DSG3 Ab inh 95.3
N=C1/C(=C\c2ccc(-c3ccc(C(=O)O)cc3)o2)C(=O)N=C2SC=C(c3ccccc3)N12	NadD block 67 (no result: HCV core dimer)
O=C(Nc1cccnc1Oc1ccc(Cl)cc1)c1cccc2ccccc12	Rce1 inhib active (no result: DSG3 Ab inh)
COCCn1c(Sc2ccccc2)nc2c1c(=O)[nH]c(=O)n2C	none (no result: DSG3 Ab inh)
CCOc1cccc(-c2c(C(=O)N/N=C/c3c(F)cccc3Cl)nnn2-c2nonc2N)c1	DSG3 Ab inh inconclusive, Rce1 inhib active
CCOC(=O)C(=C1Nc2ccccc2N1)n1c(-c2ccco2)nc2ccccc21	none (no result: DSG3 Ab inh, Rce1 inhib, HCV core dimer)
CC(CCc1ccccc1)NC(=O)c1nnc(Cc2ccc(Cl)cc2)o1 (configuration not stated)	DSG3 Ab inh -13
Cc1ccc(-c2cc(C(=O)N3CCN(c4ccc(F)cc4)CC3)c3ccccc3n2)o1	HCV core dimer 49.3
O=C(CSc1ccc(-c2cccs2)nn1)NCc1ccccc1Cl	none (no result: NadD block, TbMetRS inhib, DSG3 Ab inh)
Cc1cccc(N2CCN(C(=O)c3ccc4c(c3)NC(=O)C(CSCc3ccc(F)cc3)N4)CC2C)c1 (configuration not stated)	HCV core dimer 64 (no result: NadD block, TbMetRS inhib, DSG3 Ab inh)
CCOCCCNc1nc2ccccc2[nH]1	TbMetRS inhib 8.2
CN(c1ccccc1)S(=O)(=O)c1ccc(C(=O)NCCc2ccc(F)cc2)cc1	none (no result: DSG3 Ab inh)
CCOC(=O)N1CCN(S(=O)(=O)N2CCCC(C(=O)NCc3cc(Br)ccc3OC)C2)CC1 (configuration not stated)	none (no result: Rce1 inhib, HCV core dimer)
Cc1ccc(S(=O)(=O)c2nnn3c2nc(N2CCCCC2)c2ccccc23)cc1	none (no result: DSG3 Ab inh)
NC(=S)n1[nH]c(-c2ccc([N+](=O)[O-])cc2)c(N=Nc2ccc(O)cc2)c1=O	NadD block 53.9 (no result: DSG3 Ab inh)
Cc1cc(C)n(-c2nc3ccccc3s2)n1	none
C=CCNC(=O)CN1CCC(O)(c2ccccc2)CC1	none
O=C(N/N=C/c1ccc(O)c(O)c1O)/C(=C/c1ccc([N+](=O)[O-])cc1)NC(=O)c1ccccc1	NadD block 44, TbMetRS inhib 12
c1ccc(OCc2nn3c(-c4n[nH]c5c4CCC5)nnc3s2)cc1	HCV core dimer 47 (no result: DSG3 Ab inh)
CC1(C)CC(=O)c2sc(NC(=O)Cc3cccs3)nc2C1	none (no result: Rce1 inhib)
Nc1nc2n[nH]nc2c(=O)[nH]1	Rce1 inhib active
CC(=O)N1Cc2ccccc2CC1C(=O)N1CCN(c2ccccc2)CC1 (configuration not stated)	none
C=CCSc1nc2ccccc2c2nc(-c3ccccc3)nn12	DSG3 Ab inh 2.7
Cc1ccc(-n2c(C)cc(/C=N/NC(=O)c3ccncc3)c2C)cc1	none
COc1c2ccoc2nc2c(OC)cccc12	Rce1 inhib active
CN(C(=O)c1ccccc1Br)C1CCS(=O)(=O)C1 (configuration not stated)	none
COc1ccc(/C=C2\SC(=S)N(NC(=O)c3ccncc3)C2=O)cc1OC	none (no result: NadD block, TbMetRS inhib, DSG3 Ab inh, Rce1 inhib)
CC(C)Cc1nnc(NC(=O)CCC(=O)Nc2ccccc2)s1	none
Cc1cc(NC(=O)c2cccc(S(=O)(=O)N3CCCC3)c2)no1	none
CCn1c2ccccc2c2cc(NC(=O)CNCC3CCCO3)ccc21 (configuration not stated)	none
O=C(N=Nc1c(O)[nH]c2ccccc12)c1cccc(S(=O)(=O)N2CCCCC2)c1	none
CCN(CC)CCN(Cc1cc2cc3c(cc2[nH]c1=O)OCO3)C(=S)NCc1ccco1	Rce1 inhib active
COc1ccc(C(=O)Nc2ccc(NC(=O)c3cnccn3)cn2)cc1	DSG3 Ab inh 72
Cc1ccc(-c2nc(=S)c3c(n2Cc2ccco2)CCCC3)cc1	none (no result: Rce1 inhib, HCV core dimer)
O=C(Nc1cc(Cl)ccc1Cl)c1ccc(OC(=O)c2ccco2)cc1	DSG3 Ab inh 64.9
COC(C/C=C\[C@H](O)[C@@H](C)OCc1ccccc1)OC	none
